For this test, the target named is T1, Aromatase (Homo sapiens, UniProt P11511).
T1 sequence (P11511 whole entry): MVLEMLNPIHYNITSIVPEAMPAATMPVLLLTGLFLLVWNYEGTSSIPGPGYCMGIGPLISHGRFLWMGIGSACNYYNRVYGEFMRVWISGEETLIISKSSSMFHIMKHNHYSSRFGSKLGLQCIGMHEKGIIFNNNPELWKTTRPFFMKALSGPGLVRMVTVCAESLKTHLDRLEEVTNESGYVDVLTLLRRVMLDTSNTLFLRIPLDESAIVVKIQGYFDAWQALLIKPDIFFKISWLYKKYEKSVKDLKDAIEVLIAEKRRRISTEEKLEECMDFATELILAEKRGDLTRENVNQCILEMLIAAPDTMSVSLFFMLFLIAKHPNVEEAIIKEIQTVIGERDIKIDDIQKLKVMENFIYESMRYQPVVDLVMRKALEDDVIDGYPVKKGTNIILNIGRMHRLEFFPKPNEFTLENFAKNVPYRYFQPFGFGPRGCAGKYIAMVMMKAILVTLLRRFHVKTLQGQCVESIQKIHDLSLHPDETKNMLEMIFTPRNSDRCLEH
Kind of test: Inhibition of recombinant human aromatase using 7-methoxy-4-trifluoromethyl coumarin as substrate measured at […] conditions by fluorescence analysis. An outline of the steps: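 Semiautomated high-throughput fluorometric screen with recombinant human aromatase and 7-methoxy-4-trifluoromethyl coumarin (MFC) substrate. Inhibition read as reduced fluorescence from MFC conversion. Blank values subtracted from sample wells to give net signal. Activity normalized to no-inhibitor wells. Duplicate assays. Racemic compounds tested.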

Each structure is given as a SMILES string.

As a reminder, the IC50 is the point on the concentration scale where inhibition reaches its midpoint.

For `O=S(=O)(c1ccc(F)cc1)N1CCCC(Cn2ccnc2)C1` (configuration not stated), the IC50 was found to be 51 nM. `COC(=O)c1ccccc1S(=O)(=O)N1CCCC(Cn2ccnc2)C1` (configuration not stated): the IC50 worked out at 53 nM. For the compound `N#Cc1ccc(S(=O)(=O)N2CCCC(Cn3ccnc3)C2)cc1` (configuration not stated), the IC50 is 36 nM. With `Cc1cc(F)ccc1S(=O)(=O)N1CCCC(Cn2ccnc2)C1` (configuration not stated), the half-inhibitory concentration (IC50) was determined as 48 nM. As for `N#Cc1ccc(S(=O)(=O)N2CCCC(Cn3ccnc3)C2)c(Cl)c1` (configuration not stated), the 50% inhibitory concentration (IC50) was 79 nM. Turning to `COc1ccc(S(=O)(=O)N2CCCC(Cn3ccnc3)C2)cc1F` (configuration not stated), the IC50 came to 14 nM. On to `COc1ccc(S(=O)(=O)N2CCCC(Cn3ccnc3)C2)cc1C(C)(C)C` (configuration not stated), for which the IC50 was 9 nM.

As to `O=S(=O)(c1ccc(F)c(F)c1F)N1CCCC(Cn2ccnc2)C1` (configuration not stated), the half-maximal inhibitory concentration (IC50) was 46 nM. In the case of `O=S(=O)(c1ccc(OC2CCCC2)c(F)c1)N1CCCC(Cn2ccnc2)C1` (configuration not stated), the IC50 worked out at 22 nM. The value for `COc1cc([N+](=O)[O-])ccc1S(=O)(=O)N1CCCC(Cn2ccnc2)C1` (configuration not stated) was 129 nM; that for `COc1ccc(S(=O)(=O)N2CCCC(Cn3ccnc3)C2)c(OC)c1` (configuration not stated) was 131 nM; that for `O=S(=O)(c1ccc(F)c(F)c1)N1CCCC(Cn2ccnc2)C1` (configuration not stated) was 43 nM. Under `Cc1cc(S(=O)(=O)N2CCCC(Cn3ccnc3)C2)ccc1F` (configuration not stated) stands 24 nM.

As for `COc1ccc(S(=O)(=O)N2CCCC(Cn3ccnc3)C2)cc1Br` (configuration not stated), the 50% inhibitory concentration (IC50) was 6 nM. Under `COc1ccc(S(=O)(=O)N2CCCC(Cn3ccnc3)C2)c(C)c1C` (configuration not stated) stands 59 nM. As for `COc1ccc(S(=O)(=O)N2CCCC(Cn3ccnc3)C2)cc1OC` (configuration not stated), the 50% inhibitory concentration (IC50) is 42 nM.

In the case of `O=[N+]([O-])c1cccc(Cl)c1Oc1cccc(S(=O)(=O)N2CCCC(Cn3ccnc3)C2)c1` (configuration not stated), the IC50 came to 9 nM. As for `COc1c(C)cc(S(=O)(=O)N2CCCC(Cn3ccnc3)C2)cc1C` (configuration not stated), the IC50 amounted to 21 nM. As for `O=S(=O)(c1ccc2nsnc2c1)N1CCCC(Cn2ccnc2)C1` (configuration not stated), the half-inhibitory concentration (IC50) was 7 nM.

For `COc1c(C)cc(S(=O)(=O)N2CCCC(Cn3ccnc3)C2)c(C)c1C` (configuration not stated), the IC50 amounted to 45 nM. In the case of `O=[N+]([O-])c1ccc(S(=O)(=O)N2CCCC(Cn3ccnc3)C2)cc1C(F)(F)F` (configuration not stated), the IC50 was found to be 16 nM. With `O=S(=O)(c1cccc2nsnc12)N1CCCC(Cn2ccnc2)C1` (configuration not stated), the concentration for half-maximal inhibition (IC50) was 54 nM.

In the case of `CS(=O)(=O)c1ccc(S(=O)(=O)N2CCCC(Cn3ccnc3)C2)cc1` (configuration not stated), the half-inhibitory concentration (IC50) was found to be 48 nM. On to `O=S(=O)(c1ccc(OC2CCCC2)cc1)N1CCCC(Cn2ccnc2)C1` (configuration not stated), for which the IC50 was 14 nM. For `O=S(=O)(c1ccc2c(c1)OCCO2)N1CCCC(Cn2ccnc2)C1` (configuration not stated), the IC50 amounted to 13 nM.

In the case of `O=C(O)c1cc(S(=O)(=O)N2CCCC(Cn3ccnc3)C2)ccc1O` (configuration not stated), the IC50 amounted to 339 nM. Turning to `O=S(=O)(c1ccc(F)c(Cl)c1)N1CCCC(Cn2ccnc2)C1` (configuration not stated), the IC50 was 14 nM.
